Source: ChEMBL document CHEMBL4229410, “Facile construction of fused benzimidazole-isoquinolinones that induce cell-cycle arrest and apoptosis in colorectal cancer cells” (Bioorg Med Chem, 2018)
The source made the active and inactive calls. The rule behind the calls is not given here.

Tests used:
Focal adhesion kinase 1 [1] = target: T1, Focal adhesion kinase 1 (Homo sapiens, UniProt Q05397); assay: Binding affinity to human FAK (D402 to R696 residues) expressed in bacterial expression system by KINOMEscan assay
[2] = target: Dual specificity mitogen-activated protein kinase kinase 2 (Homo sapiens, UniProt P36507); assay: Inhibition of full length human MEK2 (M1 to V400 residues) expressed in mammalian expression system assessed as residual activity at 5 uM by KINOMEscan assay relative to control
[3] = target: Mast/stem cell growth factor receptor Kit (Homo sapiens, UniProt P10721); assay: Inhibition of human KIT (I571 to D952 residues) expressed in bacterial expression system assessed as residual activity at 5 uM by KINOMEscan assay relative to control
[4] = target: MAP kinase-interacting serine/threonine-protein kinase 2 (Homo sapiens, UniProt Q9HBH9); assay: Binding affinity to human MKNK2 (G63 to S388 residues) expressed in mammalian expression system by KINOMEscan assay
SRSF protein kinase 3 = SRSF protein kinase 3 (Homo sapiens, UniProt Q9UPE1); assay: Binding affinity to human SRPK3 (P41 to P567 residues) expressed in bacterial expression system by KINOMEscan assay
[5] = target: Glycogen synthase kinase-3 beta (Homo sapiens, UniProt P49841); assay: Binding affinity to full length human GSK3B (M1 to T433 residues) expressed in mammalian expression system by KINOMEscan assay
HT-29 [6] = assay: Cell cycle arrest in human HT-29 cells assessed as accumulation at G1-phase at 25 uM after 48 hrs by propidium iodide staining based flow cytometry (reference value: 41.86%); assay type: functional
[7] = target: Hepatocyte growth factor receptor (Homo sapiens, UniProt P08581); assay: Binding affinity to human MET (D1010 to S1367 residues) expressed in bacterial expression system by KINOMEscan assay
[8] = target: Casein kinase I isoform gamma-2 (Homo sapiens, UniProt P78368); assay: Binding affinity to full length human CSNK1G2 (M1 to K415 residues) expressed in bacterial expression system by KINOMEscan assay
SW-620 [9] = assay: Cell cycle arrest in human SW620 cells assessed as accumulation at G2-phase at 50 uM after 48 hrs by propidium iodide staining based flow cytometry (reference value: 14.08%); assay type: functional
[10] = target: Fibroblast growth factor receptor 3 (Homo sapiens, UniProt P22607); assay: Inhibition of partial length human FGFR3 (R442 to S771 residues) expressed in bacterial expression system assessed as residual activity at 5 uM by KINOMEscan assay relative to control
[11] = target: Serine/threonine-protein kinase DCLK1 (Homo sapiens, UniProt O15075); assay: Binding affinity to partial length human DCAMKL1 (L270 to A662 residues) expressed in mammalian expression system by KINOMEscan assay
HT-29 [12] = assay: Effect on total AKT expression in human HT-29 cells up to 75 uM after 48 hrs by Western blot analysis; assay type: ADME, cell-based; details: ht-29, 48 h
Procedure, shortened: (§1)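 HT29 or SW620 cells were treated at 0, 25, 50 and 75 μM for 48 h and lysed in RIPA with protease and phosphatase inhibitors. Protein was quantified by BCA. 50 μg lysate was run on 8–15% SDS-PAGE and transferred to PVDF. Blocking was 5% BSA/TBST for 2 h; primary antibodies were applied overnight at 4 °C, then HRP secondary 1 h at room temperature.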

SW-620 [13] = assay: Induction of apoptosis in human SW620 cells assessed as late apoptotic cells at 50 uM after 48 hrs by Annexin-V-FITC/propidium iodide staining based flow cytometry (reference value: 1.2%); assay type: functional
SW-620 [14] = assay: Induction of apoptosis in human SW620 cells assessed as early apoptotic cells at 25 uM after 48 hrs by Annexin-V-FITC/propidium iodide staining based flow cytometry (reference value: 0.4%); assay type: functional
SW-620 [15] = assay: Increase in PTEN expression in human SW620 cells after 48 hrs by Western blot analysis; assay type: functional, cell-based; procedure, shortened: as §1
Insulin receptor = Insulin receptor (Homo sapiens, UniProt P06213); assay: Binding affinity to human INSR (P997 to E1318 residues) expressed in mammalian expression system by KINOMEscan assay
[16] = target: Tyrosine-protein kinase JAK3 (Homo sapiens) (UniProt P52333); assay: Inhibition of human JAK3 JH1 catalytic domain (I781 to S1124 residues) expressed in mammalian expression system assessed as residual activity at 5 uM by KINOMEscan assay relative to control
[17] = target: Phosphatidylinositol 4-phosphate 3-kinase C2 domain-containing subunit beta (Homo sapiens, UniProt O00750); assay: Binding affinity to human PIK3C2B (M1 to L1634 residues) expressed in mammalian expression system by KINOMEscan assay
HT-29 [18] = assay: Inhibition of colony formation in human HT-29 cells assessed as reduction in number of colonies at 25 to 75 uM treated for 48 hrs followed by compound washout and measured after 14 hrs by crystal violet staining based assay; assay type: functional, cell-based
Focal adhesion kinase 1 [19] = target: T1, Focal adhesion kinase 1; assay: Inhibition of human FAK (D402 to R696 residues) expressed in bacterial expression system assessed as residual activity at 5 uM by KINOMEscan assay relative to control
[20] = target: Ribosomal protein S6 kinase alpha-3 (Homo sapiens, UniProt P51812); assay: Binding affinity to human N-terminal RSK2 kinase domain 1 (M1 to D394 residues) expressed in mammalian expression system by KINOMEscan assay
HT-29 [21] = assay: Cell cycle arrest in human HT-29 cells assessed as accumulation at G2-phase at 25 uM after 48 hrs by propidium iodide staining based flow cytometry (reference value: 15.45%); assay type: functional
[22] = target: T2, Cyclin-dependent kinase 2 (Homo sapiens, UniProt P24941); assay: Inhibition of full length human CDK2 (M1 to L298 residues) expressed in bacterial expression system assessed as residual activity at 5 uM by KINOMEscan assay relative to control
[23] = target: Phosphatidylinositol 4,5-bisphosphate 3-kinase catalytic subunit gamma isoform (Homo sapiens, UniProt P48736); assay: Binding affinity to human PIK3CG (S144 to A1102 residues) expressed in mammalian expression system by KINOMEscan assay
HT-29 [24] = assay: Increase in PTEN expression in human HT-29 cells after 48 hrs by Western blot analysis; assay type: functional, cell-based; procedure, shortened: as §1
[25] = target: T2, Cyclin-dependent kinase 2; assay: Binding affinity to full length human CDK2 (M1 to L298 residues) expressed in bacterial expression system by KINOMEscan assay
[26] = target: Phosphatidylinositol 4,5-bisphosphate 3-kinase catalytic subunit alpha isoform (Homo sapiens, UniProt P42336); assay: Binding affinity to human PIK3CA (R108 to N1068 residues) expressed in mammalian expression system by KINOMEscan assay
[27] = target: Casein kinase I isoform delta (Homo sapiens, UniProt P48730); assay: Binding affinity to full length human CSNK1D (M1 to K409 residues) expressed in bacterial expression system by KINOMEscan assay
[28] = target: Serine/threonine-protein kinase DCLK1 (Homo sapiens) (UniProt O15075); assay: Inhibition of partial length human DCAMKL1 (L270 to A662 residues) expressed in mammalian expression system assessed as residual activity at 5 uM by KINOMEscan assay relative to control
Sequence of Serine/threonine-protein kinase DCLK1 (Homo sapiens) (O15075 whole entry, the tested form may be a part): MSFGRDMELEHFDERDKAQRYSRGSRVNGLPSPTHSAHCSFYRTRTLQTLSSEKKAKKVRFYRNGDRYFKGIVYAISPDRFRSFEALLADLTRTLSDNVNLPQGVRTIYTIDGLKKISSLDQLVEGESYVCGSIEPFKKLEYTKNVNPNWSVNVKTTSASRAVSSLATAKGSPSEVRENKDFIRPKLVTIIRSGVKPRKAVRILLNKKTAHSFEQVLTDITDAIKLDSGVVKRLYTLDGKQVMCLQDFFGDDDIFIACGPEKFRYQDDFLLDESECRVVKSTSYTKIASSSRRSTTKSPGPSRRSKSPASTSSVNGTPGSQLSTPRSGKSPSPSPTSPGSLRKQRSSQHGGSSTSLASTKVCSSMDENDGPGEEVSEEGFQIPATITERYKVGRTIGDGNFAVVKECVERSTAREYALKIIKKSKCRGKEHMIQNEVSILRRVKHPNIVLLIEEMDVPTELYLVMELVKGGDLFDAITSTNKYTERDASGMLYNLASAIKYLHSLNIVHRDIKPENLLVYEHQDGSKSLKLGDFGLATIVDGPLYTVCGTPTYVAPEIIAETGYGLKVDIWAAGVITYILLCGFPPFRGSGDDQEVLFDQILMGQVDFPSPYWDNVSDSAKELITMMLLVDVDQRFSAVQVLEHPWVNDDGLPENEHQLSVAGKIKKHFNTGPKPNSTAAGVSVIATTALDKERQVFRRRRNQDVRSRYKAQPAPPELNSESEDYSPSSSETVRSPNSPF

Sequence of Insulin receptor (P06213 28-758 limits assumed): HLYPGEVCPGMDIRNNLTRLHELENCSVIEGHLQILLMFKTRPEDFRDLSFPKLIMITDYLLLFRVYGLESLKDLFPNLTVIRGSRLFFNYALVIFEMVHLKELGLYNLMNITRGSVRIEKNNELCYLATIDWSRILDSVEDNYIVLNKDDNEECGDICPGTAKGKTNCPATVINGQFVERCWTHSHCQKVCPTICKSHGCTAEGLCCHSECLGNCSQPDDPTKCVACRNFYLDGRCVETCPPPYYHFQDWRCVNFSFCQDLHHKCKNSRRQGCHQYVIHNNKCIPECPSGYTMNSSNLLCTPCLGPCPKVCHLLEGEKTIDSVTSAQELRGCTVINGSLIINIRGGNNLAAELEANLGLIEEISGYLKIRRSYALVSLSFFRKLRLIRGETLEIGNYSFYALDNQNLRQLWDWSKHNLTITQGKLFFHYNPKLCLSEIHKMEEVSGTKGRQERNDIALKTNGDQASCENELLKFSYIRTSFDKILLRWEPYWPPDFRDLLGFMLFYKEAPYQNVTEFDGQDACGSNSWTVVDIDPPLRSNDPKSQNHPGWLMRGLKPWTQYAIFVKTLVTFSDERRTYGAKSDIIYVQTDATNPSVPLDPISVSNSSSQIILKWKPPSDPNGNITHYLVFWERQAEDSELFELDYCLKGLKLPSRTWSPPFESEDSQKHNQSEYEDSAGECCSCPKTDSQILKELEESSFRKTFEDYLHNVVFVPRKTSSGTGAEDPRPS
Sequence of Insulin receptor (P06213 763-1382 limits assumed): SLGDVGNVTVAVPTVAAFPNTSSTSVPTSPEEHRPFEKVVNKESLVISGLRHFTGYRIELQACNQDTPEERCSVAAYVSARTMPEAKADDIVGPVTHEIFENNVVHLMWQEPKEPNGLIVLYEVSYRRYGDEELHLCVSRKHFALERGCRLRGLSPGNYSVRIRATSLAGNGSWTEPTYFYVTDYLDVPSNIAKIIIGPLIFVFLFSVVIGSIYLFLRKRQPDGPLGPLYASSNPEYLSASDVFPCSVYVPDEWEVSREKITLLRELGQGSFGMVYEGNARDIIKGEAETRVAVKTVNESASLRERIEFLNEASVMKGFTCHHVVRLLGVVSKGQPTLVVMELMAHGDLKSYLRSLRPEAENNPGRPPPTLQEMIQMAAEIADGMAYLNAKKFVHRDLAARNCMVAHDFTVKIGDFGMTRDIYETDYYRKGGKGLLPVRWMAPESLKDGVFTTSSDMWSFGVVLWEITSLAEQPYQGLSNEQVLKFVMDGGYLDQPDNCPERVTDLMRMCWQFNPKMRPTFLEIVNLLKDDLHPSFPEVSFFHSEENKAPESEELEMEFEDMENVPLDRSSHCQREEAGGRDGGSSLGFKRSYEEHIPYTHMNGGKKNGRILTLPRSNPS
Sequence of SRSF protein kinase 3 (Q9UPE1 whole entry, the tested form may be a part): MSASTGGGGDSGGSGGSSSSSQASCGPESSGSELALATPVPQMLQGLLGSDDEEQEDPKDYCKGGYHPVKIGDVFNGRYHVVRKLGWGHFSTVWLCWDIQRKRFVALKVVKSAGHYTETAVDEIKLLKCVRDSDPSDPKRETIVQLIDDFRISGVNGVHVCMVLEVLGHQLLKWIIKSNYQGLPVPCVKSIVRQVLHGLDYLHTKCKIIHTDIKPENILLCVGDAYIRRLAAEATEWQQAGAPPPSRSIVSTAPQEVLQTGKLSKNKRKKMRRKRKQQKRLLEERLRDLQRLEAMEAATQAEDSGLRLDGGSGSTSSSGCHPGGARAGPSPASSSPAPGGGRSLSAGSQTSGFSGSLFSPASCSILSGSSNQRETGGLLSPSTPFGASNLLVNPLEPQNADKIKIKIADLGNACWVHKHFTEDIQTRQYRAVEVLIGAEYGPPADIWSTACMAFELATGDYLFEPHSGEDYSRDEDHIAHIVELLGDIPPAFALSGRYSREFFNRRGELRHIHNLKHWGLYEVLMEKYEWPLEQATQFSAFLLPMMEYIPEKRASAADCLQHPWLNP
Sequence of Serine/threonine-protein kinase DCLK1 (O15075 whole entry, the tested form may be a part): as the sequence (O15075 whole entry, the tested form may be a part) above
Sequence of Tyrosine-protein kinase JAK3 (Homo sapiens) (P52333 whole entry, the tested form may be a part): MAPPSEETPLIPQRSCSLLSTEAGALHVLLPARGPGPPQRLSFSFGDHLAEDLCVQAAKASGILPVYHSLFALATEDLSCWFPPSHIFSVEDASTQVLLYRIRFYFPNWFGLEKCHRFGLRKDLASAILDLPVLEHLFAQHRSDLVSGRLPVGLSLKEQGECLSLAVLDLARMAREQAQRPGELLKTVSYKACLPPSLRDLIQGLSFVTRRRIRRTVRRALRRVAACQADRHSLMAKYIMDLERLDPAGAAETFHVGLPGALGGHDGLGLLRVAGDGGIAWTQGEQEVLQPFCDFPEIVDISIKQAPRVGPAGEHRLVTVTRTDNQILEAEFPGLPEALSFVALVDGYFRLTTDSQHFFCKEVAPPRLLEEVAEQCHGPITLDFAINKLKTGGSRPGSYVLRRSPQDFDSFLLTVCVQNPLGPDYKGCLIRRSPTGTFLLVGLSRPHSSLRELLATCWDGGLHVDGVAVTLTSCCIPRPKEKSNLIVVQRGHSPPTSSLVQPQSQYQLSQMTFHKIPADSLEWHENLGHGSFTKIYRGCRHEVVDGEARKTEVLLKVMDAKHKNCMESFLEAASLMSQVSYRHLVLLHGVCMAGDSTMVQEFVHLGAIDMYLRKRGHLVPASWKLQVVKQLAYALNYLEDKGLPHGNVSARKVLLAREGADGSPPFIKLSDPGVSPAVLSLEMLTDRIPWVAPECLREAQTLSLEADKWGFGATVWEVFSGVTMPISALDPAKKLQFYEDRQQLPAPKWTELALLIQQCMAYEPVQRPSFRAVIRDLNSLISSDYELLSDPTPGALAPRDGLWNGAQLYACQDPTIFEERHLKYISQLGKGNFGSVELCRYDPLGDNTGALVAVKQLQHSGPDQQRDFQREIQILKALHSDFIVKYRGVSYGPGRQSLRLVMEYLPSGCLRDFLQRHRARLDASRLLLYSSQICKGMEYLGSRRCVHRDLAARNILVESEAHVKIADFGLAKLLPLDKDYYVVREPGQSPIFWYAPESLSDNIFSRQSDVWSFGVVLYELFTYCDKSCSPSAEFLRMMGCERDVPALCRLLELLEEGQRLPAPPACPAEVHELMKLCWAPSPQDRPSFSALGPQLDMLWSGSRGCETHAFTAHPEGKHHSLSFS
Sequence of Dual specificity mitogen-activated protein kinase kinase 2 (P36507 whole entry, the tested form may be a part): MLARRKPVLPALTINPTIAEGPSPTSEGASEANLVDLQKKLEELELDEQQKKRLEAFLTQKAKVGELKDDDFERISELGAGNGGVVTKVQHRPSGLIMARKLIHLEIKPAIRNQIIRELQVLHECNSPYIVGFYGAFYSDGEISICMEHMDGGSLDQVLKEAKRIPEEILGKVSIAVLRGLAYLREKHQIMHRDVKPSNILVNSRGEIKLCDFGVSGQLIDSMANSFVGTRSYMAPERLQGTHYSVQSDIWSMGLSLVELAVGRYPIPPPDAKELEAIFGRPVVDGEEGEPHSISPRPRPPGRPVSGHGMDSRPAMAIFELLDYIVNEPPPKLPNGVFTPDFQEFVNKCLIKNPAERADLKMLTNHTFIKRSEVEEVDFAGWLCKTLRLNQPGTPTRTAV
Sequence of Glycogen synthase kinase-3 beta (P49841 whole entry, the tested form may be a part): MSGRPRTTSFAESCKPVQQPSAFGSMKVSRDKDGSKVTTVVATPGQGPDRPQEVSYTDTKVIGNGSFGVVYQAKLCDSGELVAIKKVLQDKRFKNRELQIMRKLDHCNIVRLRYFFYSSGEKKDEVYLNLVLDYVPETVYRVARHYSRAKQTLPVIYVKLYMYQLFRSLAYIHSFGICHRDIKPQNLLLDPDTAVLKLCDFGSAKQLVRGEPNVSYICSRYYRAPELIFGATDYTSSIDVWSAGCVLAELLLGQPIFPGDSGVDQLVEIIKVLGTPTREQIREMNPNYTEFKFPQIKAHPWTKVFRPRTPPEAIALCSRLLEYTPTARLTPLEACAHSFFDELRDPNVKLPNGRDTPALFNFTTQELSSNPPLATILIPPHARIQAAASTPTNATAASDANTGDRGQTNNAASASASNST

## CC(C)CN(C(=O)c1cccnc1)c1c2ccccc2c(=O)n2c1[nH]c1ccccc12
Focal adhesion kinase 1 [1]
  Kd: ≥ 5 µM
[2]
  Activity: 82%
[3]
  Activity: 93%
[4]
  Kd: ≥ 5 µM
SRSF protein kinase 3
  Kd: ≥ 5 µM
[5]
  Kd: ≥ 5 µM
HT-29 [6]
  Activity: 42.5%
[7]
  Kd: ≥ 5 µM
[8]
  Kd: ≥ 5 µM
SW-620 [9]
  Activity: 21.52%
[10]
  Activity: 80%
[11]
  Kd: ≥ 5 µM
HT-29 [12]
  Activity: Non-Toxic
SW-620 [13]
  Activity: 12.1%
SW-620 [14]
  Activity: 0.7%
SW-620 [15]
  Activity: Dose-dependent effect
Insulin receptor
  Kd: ≥ 5 µM
[16]
  Activity: 73%
[17]
  Kd: ≥ 5 µM
HT-29 [18]
  inhibition: Active
Focal adhesion kinase 1 [19]
  Activity: 100%
[20]
  Kd: ≥ 5 µM
HT-29 [21]
  Activity: 16.97%
[22]
  Activity: 97%
[23]
  Kd: ≥ 5 µM
HT-29 [24]
  Activity: Dose-dependent effect
[25]
  Kd: ≥ 5 µM
[26]
  Kd: ≥ 5 µM
[27]
  Kd: ≥ 5 µM
[28]
  Activity: 74%
